Laboratory results: ChEMBL document CHEMBL4428077, “Synthesis and Biological Evaluation of N-((1-(4-(Sulfonyl)piperazin-1-yl)cycloalkyl)methyl)benzamide Inhibitors of Glycine Transporter-1” (J Med Chem, 2016)

Experiments:
Rattus norvegicus [1] = test: In vivo inhibition of glycine transporter-1 in Sprague-Dawley rat assessed as CSF glycine level at 100 mg/kg, po measured 2 hrs post dose by LC-MS/MS analysis relative to control; type: functional; design: scale not given: the % may be the effect or the level left
In short: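 Drug-naive Sprague-Dawley rats, n = 5 per group, given acute oral doses of 0.4-160.9 μmol/kg (0.3-100 mg/kg). Vehicle was Solutol 5% in 20% Captisol / 25 mM PBS, pH 2. Killed 2 h post-dose. CSF glycine was quantified by LC-MS/MS with a deuterated-glycine standard and expressed as % vehicle control, mean ± SEM. Two-way ANOVA with Tukey test.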

[2] = Drug level in Sprague-Dawley rat CSF at 30 mg/kg, po measured 2 hrs post dose by LC-MS/MS analysis; type: ADME, organism-based, Cerebrospinal fluid; conditions: read-out: Drug uptake
In short: (§1)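 Drug-naive Sprague−Dawley rats (n = 4−5/group) were dosed orally once in 5% Solutol plus 20% Captisol in 25 mM PBS, pH 2, and euthanized 2 h later by CO₂. CSF was drawn from the cisterna magna. Drug was measured in CSF, brain and plasma; data as mean ± SEM.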

[3] = Drug level in Sprague-Dawley rat CSF at 100 mg/kg, po measured 2 hrs post dose by LC-MS/MS analysis; type: ADME, organism-based, Cerebrospinal fluid; conditions: read-out: Drug uptake; in short: as §1
[4] = Drug level in Sprague-Dawley rat brain at 30 mg/kg, po measured 2 hrs post dose by LC-MS/MS analysis; type: ADME, organism-based; conditions: read-out: Drug uptake; in short: as §1
[5] = Drug level in Sprague-Dawley rat plasma at 100 mg/kg, po measured 2 hrs post dose by LC-MS/MS analysis; type: ADME, organism-based; in short: as §1
Rattus norvegicus [6] = test: In vivo inhibition of glycine transporter-1 in Sprague-Dawley rat assessed as CSF glycine level at 1 mg/kg, po qd for 5 days measured 2 hrs post last dose by LC-MS/MS analysis relative to control; type: functional; design: scale not given: the % may be the effect or the level left
In short: (§2)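 Drug-naive Sprague-Dawley rats, n = 5 per group, dosed orally once daily for 5 days with vehicle or 1.6, 4.8 or 16.1 μmol/kg. Vehicle was 5% Solutol / 20% Captisol in 25 mM PBS, pH 2. Killed 2 h or 48 h after the last dose. CSF glycine was expressed as % of vehicle control (vehicle 2 h post last dose), mean ± SEM. Two-way ANOVA with Tukey test.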

Rattus norvegicus [7] = test: In vivo inhibition of glycine transporter-1 in Sprague-Dawley rat assessed as CSF glycine level at 3 mg/kg, po qd for 5 days measured 2 hrs post last dose by LC-MS/MS analysis relative to control; type: functional; design: scale not given: the % may be the effect or the level left; in short: as §2
[8] = Drug level in Sprague-Dawley rat brain at 1 mg/kg, po qd for 5 days measured 2 hrs post last dose by LC-MS/MS analysis; type: ADME, organism-based; conditions: read-out: Drug uptake
In short: (§3)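 Drug-naive Sprague−Dawley rats (n = 5/group) were dosed orally once daily for 5 days in 5% Solutol plus 20% Captisol in 25 mM PBS, pH 2, and sacrificed 2 h after the last dose. Drug was measured in CSF, brain and plasma; mean ± SEM.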

[9] = Drug level in Sprague-Dawley rat plasma at 1 mg/kg, po qd for 5 days measured 2 hrs post last dose by LC-MS/MS analysis; type: ADME, organism-based; in short: as §3
[10] = Toxicity in Sprague-Dawley rat assessed as gross behavioral abnormality at 0.3 to 100 mg/kg, po; type: organism-based; conditions: in vivo
In short: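 Drug-naive Sprague–Dawley rats (n = 5/group) received a single oral dose of 0.4–160.9 μmol/kg in 5% Solutol plus 20% Captisol in 25 mM PBS, pH 2, and were watched for gross behavioral abnormalities until sacrifice at 2 h.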

[11] = Intrinsic clearance in cynomolgus monkey; type: ADME, Macaca fascicularis
Cytochrome P450 2C9 = Cytochrome P450 2C9 (Homo sapiens, UniProt P11712); test: Inhibition of CYP2C9 (unknown origin); type: ADME
[12] = Efflux ratio of apparent permeability in human Caco2 cells; type: ADME, cell-based; conditions: Caco-2
[13] = Apparent terminal half life in Sprague-Dawley rat plasma at 10 mg/kg, po or 2 mg/kg, iv administered as single dose by LC-MS/MS analysis; type: ADME, organism-based; conditions: read-out: betat1/2(app) (converted)
In short: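 Single-dose PK in drug-naive adult male Sprague−Dawley rats, n = 3 per group: 3.1 μmol/kg IV in 5% DMSO/10% Solutol in saline (5 mL/kg), or 15.7 μmol/kg PO in 5% Solutol/10% Captisol in 25 mM PBS, pH adjusted to 2 with HCl. Plasma parameters reported as mean ± SD.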

[14] = Drug level in po dosed Sprague-Dawley rat CSF measured 2 hrs post dose by LC-MS/MS analysis; type: ADME, organism-based, Cerebrospinal fluid; conditions: in vivo
Cynomolgus monkey = test: In vivo inhibition of glycine transporter-1 in po dosed cynomolgus monkey assessed as increase in CSF glycine level measured up to 24 hrs post dose by LC-MS/MS analysis; type: functional, Macaca fascicularis
In short: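 Cynomolgus monkeys, n = 3 per group, given oral doses of 0.4, 1.5, 4.7 or 15.7 μmol/kg. Vehicle was 5% Solutol / 20% Captisol in 25 mM PBS, pH 2. CSF (about 0.30 mL) was drawn through subcutaneous ports with a sterile Huber needle predose and at 0.5, 1, 2, 3, 4, 8, 12 and 24 h. Matched blood was taken at each time. Mean ± SD.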

[15] = Drug level in cynomolgus monkey plasma at 3 mg/kg, po measured at 1 hr post dose by LC-MS/MS analysis; type: ADME, organism-based, Macaca fascicularis
[16] = Drug level in cynomolgus monkey plasma at 3 mg/kg, po measured at 3 hrs post dose by LC-MS/MS analysis; type: ADME, organism-based, Macaca fascicularis
[17] = Drug level in cynomolgus monkey plasma at 3 mg/kg, po measured at 8 hrs post dose by LC-MS/MS analysis; type: ADME, organism-based, Macaca fascicularis
[18] = Drug level in cynomolgus monkey plasma at 10 mg/kg, po measured at 0.5 hr post dose by LC-MS/MS analysis; type: ADME, organism-based, Macaca fascicularis
In short: (§4)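 Cynomolgus monkeys (n = 3/group) fitted with subcutaneous CSF ports were dosed orally at 0.4−15.7 μmol/kg in 5% Solutol plus 20% Captisol in 25 mM PBS, pH 2. CSF (about 0.30 mL) and blood were sampled predose and at 0.5, 1, 2, 3, 4, 8, 12 and 24 h. Quantitation limit 1.0 ng/mL; mean ± SD.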

[19] = Drug level in cynomolgus monkey plasma at 10 mg/kg, po measured at 3 hrs post dose by LC-MS/MS analysis; type: ADME, organism-based, Macaca fascicularis
[20] = Drug level in cynomolgus monkey CSF at 10 mg/kg, po measured at 1 hr post dose by LC-MS/MS analysis; type: ADME, organism-based, Macaca fascicularis, Cerebrospinal fluid; conditions: read-out: Drug uptake; in short: as §4
[21] = Drug level in cynomolgus monkey CSF at 10 mg/kg, po measured at 8 hrs post dose by LC-MS/MS analysis; type: ADME, organism-based, Macaca fascicularis, Cerebrospinal fluid; conditions: read-out: Drug uptake; in short: as §4
[22] = Drug level in po dosed cynomolgus monkey plasma measured up to 24 hrs post dose by LC-MS/MS analysis; type: ADME, organism-based, Macaca fascicularis; conditions: in vivo
Rattus norvegicus [23] = test: In vivo inhibition of glycine transporter-1 in Sprague-Dawley rat assessed as increase in medial prefrontal cortex glycine level at 3 to 10 mg/kg, po administered through oral gavage measured after 80 to 300 mins by LC-MS/MS analysis relative to control; type: functional; design: scale not given: the % may be the effect or the level left
In short: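 Freely moving drug-naive adult male Sprague-Dawley rats, n = 5-6 per group, given 1.5, 4.7 or 15.7 μmol/kg by oral gavage at t = 0. Vehicle was 5% Solutol / 20% Captisol in 25 mM PBS, pH 2. mPFC dialysate was sampled over 5 h and analysed by HPLC-MS/MS. Values were normalized to basal levels (t = -80 to 0 min). Two-way repeated-measures ANOVA with Student-Newman-Keuls test.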

Sequence of Cytochrome P450 2C9 (P11712 whole entry): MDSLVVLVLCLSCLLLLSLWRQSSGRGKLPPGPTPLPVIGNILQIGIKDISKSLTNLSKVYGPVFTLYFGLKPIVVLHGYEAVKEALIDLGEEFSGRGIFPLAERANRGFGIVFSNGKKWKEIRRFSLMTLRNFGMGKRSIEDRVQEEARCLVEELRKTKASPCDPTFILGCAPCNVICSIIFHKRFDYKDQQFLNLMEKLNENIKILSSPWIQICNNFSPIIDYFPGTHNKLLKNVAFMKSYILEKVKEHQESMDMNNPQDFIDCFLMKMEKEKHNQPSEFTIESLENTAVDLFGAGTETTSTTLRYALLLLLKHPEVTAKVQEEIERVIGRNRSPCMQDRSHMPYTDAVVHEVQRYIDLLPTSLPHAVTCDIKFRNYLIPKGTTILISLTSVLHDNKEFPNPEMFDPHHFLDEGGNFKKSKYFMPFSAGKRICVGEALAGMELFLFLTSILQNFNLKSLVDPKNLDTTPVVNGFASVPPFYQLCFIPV

## Cl.Cn1cc(S(=O)(=O)N2CCN(C3(CNC(=O)c4ccc(C(F)(F)F)cc4Cl)CCC(F)(F)CC3)CC2)nn1
Rattus norvegicus [1]
  Activity: 329.1%
[2]
  concentration at 2 h: 8.3 nM
[3]
  concentration at 2 h: 7.6 nM
[4]
  concentration at 2 h: 66.8 nM
[5]
  concentration at 2 h: 334 nM
Rattus norvegicus [6]
  Activity: 188%
Rattus norvegicus [7]
  Activity: 266.3%
[8]
  concentration at 2 h: 21 nM
[9]
  concentration at 2 h: 38.2 nM
[10]
  Activity: Non-Toxic

## CC(NC(=O)c1ccc(C(F)(F)F)cc1Cl)C1(N2CCN(S(=O)(=O)c3cn(C)nn3)CC2)CCC(F)(F)CC1.Cl (single isomer, unassigned; (+))
[11]
  CL: 12 microL/ml/min
Cytochrome P450 2C9
  IC50: > 7.2 µM
[12]
  efflux ratio: 2
[13]
  half-life: 4.33 h
[14]
  Drug uptake: Dose-dependent effect
Cynomolgus monkey
  ED200: 4.7 to 15.7 µmol/kg
[15]
  concentration at 1 h: 3.6 ng/mL
[16]
  concentration at 3 h: 5.7 ng/mL
[17]
  concentration at 8 h: 2 ng/mL
[18]
  concentration at 0.5 h: 67.9 ng/mL
[19]
  concentration at 3 h: 205 ng/mL
[20]
  concentration at 1 h: 5.9 ng/mL
[21]
  concentration at 8 h: 7.6 ng/mL
[22]
  Drug uptake: Dose-dependent effect
Rattus norvegicus [23]
  Activity: >150%
